# Assay outcomes from PubChem BioAssay.
# Most compounds without a hit are left out; they make up all but 2.3% or so of the library.
# TRPC4 PAM – allosteric potentiators of mouse TRPC4 channel | HEK293 TRPC4beta/mu-opioid, DAMGO EC20, Fluo-4 Ca2+ flux; hits give high values | B-score at 10 µM | 310,000 tested, 0.42% active;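 active = B-score of calcium response area above 5 SD of library B-scores, with initial fluorescence ratio within 5 SD of library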;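 also: B-score of integrated fluorescence ratio over time as area under calcium response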
# TRPC4 agonist – TRPC4 (mouse) channel activation. Q9QUQ5. HEK293 TRPC4beta/mu-opioid, Fluo4 calcium fluorescence; hits give high values. B-score at 10 µM. 310,000 tested, 0.49% active. AID 2237;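 active = B-score above 5 SD of library B-scores, and initial fluorescence ratio not above library mean plus 5 SD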;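 also: positive B-score marks a calcium rise read as TRPC4 activation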
#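 system = HEK293 cells stably co-expressing mouse TRPC4beta and mu-opioid receptor | schedule = Fluo4 dye loading 45 min at room temperature, 110 s recording | measure = B-scored integrated calcium fluorescence ratio | signal = Fluo4 calcium-sensitive dye fluorescence, kinetic, 1 Hz baseline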
# TRPC6 act – activators of mouse TRPC6 channel. HEK293-TRPC6 membrane potential dye fluorescence; hits give high values. B-score at 10 µM. 310,000 tested, 0.13% active;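 active = B-score of the integrated fluorescence ratio above library mean plus 3 SD, and starting fluorescence ratio within library mean plus 5 SD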;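 also: higher score means more depolarization so channel activation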
# Target sequence (Q61143 whole entry, looked up): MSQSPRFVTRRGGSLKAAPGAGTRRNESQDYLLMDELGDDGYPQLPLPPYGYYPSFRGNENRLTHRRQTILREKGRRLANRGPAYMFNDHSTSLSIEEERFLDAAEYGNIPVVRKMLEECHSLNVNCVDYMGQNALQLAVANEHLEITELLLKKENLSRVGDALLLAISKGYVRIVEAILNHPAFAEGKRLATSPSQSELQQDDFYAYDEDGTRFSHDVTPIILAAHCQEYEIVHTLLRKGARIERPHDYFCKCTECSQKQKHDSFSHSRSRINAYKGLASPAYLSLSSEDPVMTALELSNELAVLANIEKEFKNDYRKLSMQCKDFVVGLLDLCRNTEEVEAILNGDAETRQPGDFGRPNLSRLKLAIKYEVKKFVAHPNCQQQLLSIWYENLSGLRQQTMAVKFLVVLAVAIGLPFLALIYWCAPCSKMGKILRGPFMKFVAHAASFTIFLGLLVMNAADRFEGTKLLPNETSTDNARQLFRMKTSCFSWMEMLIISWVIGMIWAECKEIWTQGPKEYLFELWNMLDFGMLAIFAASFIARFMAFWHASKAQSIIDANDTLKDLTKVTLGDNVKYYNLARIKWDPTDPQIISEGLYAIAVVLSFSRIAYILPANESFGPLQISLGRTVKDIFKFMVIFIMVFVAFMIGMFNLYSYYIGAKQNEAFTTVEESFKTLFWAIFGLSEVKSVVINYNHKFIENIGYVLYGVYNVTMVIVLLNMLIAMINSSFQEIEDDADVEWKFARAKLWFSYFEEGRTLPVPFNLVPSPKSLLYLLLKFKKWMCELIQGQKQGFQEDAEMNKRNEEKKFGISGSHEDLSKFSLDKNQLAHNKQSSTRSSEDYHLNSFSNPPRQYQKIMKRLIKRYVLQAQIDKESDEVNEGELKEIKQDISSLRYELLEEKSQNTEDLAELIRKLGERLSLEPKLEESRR
# TRPC4 block – inhibitors of mouse TRPC4 channel | Q9QUQ5 | HEK293 TRPC4beta/mu-opioid, DAMGO-evoked Fluo4 calcium flux; hits give low values | B-score at 10 µM | 300,000 tested, 0.39% active;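 active = B-score over 3 SD under the library average, no early fluorescence shift, positive overall ratio signal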
#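 System: stable TRPC4beta/mu-opioid receptor HEK293 cells; Dosing: single-point compound dosing; Measured by: Fluo4 Ca2+ flux fluorescence; Read-out basis: per-well B score of integrated baseline-normalized Fluo4 ratio.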
# TRPC6 inh – mouse TRPC6 channel inhibition; B-score at 10 µM; HEK293-TRPC6, membrane potential dye, ACh-evoked depolarization; hits give low values; AID 2553; 310,000 tested, 1.1% active;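 active = B-score under library mean minus 3 SD, initial fluorescence not abnormally high, positive integrated signal ratio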;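 also: B-score derived from integrated fluorescence ratio over the kinetic read; more negative B-score means stronger inhibition of depolarization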
# TRPC4 spec 2 – second selectivity test of TRPC6 inhibitors: effect on mouse TRPC4 | shares compounds with TRPC6 inh | HEK293 TRPC4/MOR, membrane potential dye fluorescence; channel activated by saturating DAMGO dose | inhibition, % at 10 µM | 920 tested, 42% active;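 active = compounds whose fluorescence signal differed from control wells by over 3 SD, either direction, in both duplicate plates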
# TRPC4 spec – selectivity of TRPC6 inhibitors: effect on mouse TRPC4. AID 2777. HEK293 TRPC4/mu-opioid, membrane potential fluorescence. 920 tested, 61% active. shares compounds with TRPC6 inh. activity change, negative = inhibition, % at 10 µM;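 active = rise or fall in signal beyond 3 SD of buffer-only wells in both replicate plates, either sign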;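 also: integrated kinetic ratio of fluorescence range over baseline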
# HEK293 MPD ctr 2-1 – parental HEK293 nonspecific activity of TRPC6 inhibitors, second screen. shares compounds with TRPC6 inh. parental HEK293 membrane potential dye fluorescence; maximal acetylcholine challenge after compound addition. signal change vs control, % at 10 µM. 920 tested, 31% active;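 active = membrane potential signal moving either way by over 3 SD of the maximum-effect control, in both duplicate plates, meaning non-specific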
# HEK293 MPD ctr-1 – checks TRPC6 inhibitor effects in parental HEK293 cells; parental HEK293 membrane potential dye fluorescence; AID 2780; 920 tested, 60% active; membrane potential signal change, % at 10 µM; shares compounds with TRPC6 inh;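 active = membrane potential signal shifting up or down by more than 3 SD of buffer-only wells, on both duplicate plates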
# HEK293 MPD ctr-2 – counter-screen for TRPC6 modulators: effect in parental HEK293 cells; 2,400 tested, 51% active; shares compounds with TRPC6 inh; membrane potential dye fluorescence; membrane potential signal change, % at 10 µM; AID 488924;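 active = membrane potential signal moves up or down beyond 5 SD from buffer-only wells, on both duplicate plates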
# HEK293 MPD ctr 2-2 – second counter-screen for TRPC6 modulators: effect in parental HEK293 cells; shares compounds with TRPC6 inh; membrane potential dye fluorescence; after compound, maximal acetylcholine stimulation; 2,400 tested, 14% active; AID 488926; inhibition, % at 10 µM;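 active = membrane potential signal drops by more than 5 SD from the mean control signal, in both duplicate plates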;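 also: plate controls were acetylcholine ECmax control wells for no effect and buffer only wells for full effect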
# TRPC4/MOR mod – tests whether TRPC6 modulators also affect mouse TRPC4; shares compounds with TRPC6 inh; HEK293 TRPC4/mu-opioid, membrane potential fluorescence; percent change from control (negative = decrease, positive = increase), % at 10 µM; 2,400 tested, 69% active;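 active = membrane potential signal moved up or down beyond 5 SD of buffer control wells, in both duplicate plates, actives on both sides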;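 also: plate controls were assay buffer wells for no effect and DAMGO maximal-effect wells for full effect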
# TRPC4 ctr inh 2 – mouse TRPC4 off-target activity of TRPC6 modulators, second screen. shares compounds with TRPC6 inh. HEK293 TRPC4/mu-opioid, membrane potential dye fluorescence; stimulated with maximal-effect DAMGO. inhibition, % at 10 µM. 2,400 tested, 55% active;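 active = drop in membrane potential signal beyond 5 SD of the control wells in both duplicate plates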;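 also: TRPC4 counter screen for TRPC6 hits run under conditions tuned for TRPC6 not TRPC4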
# TRPC6 block conf – confirmation of mouse TRPC6 inhibitors. inhibition, % at 10 µM. shares compounds with TRPC6 inh. 3,300 tested, 43% active. HEK293-TRPC6, membrane potential dye, ACh-evoked depolarization;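 active = fluorescence ratio falls more than 5 SD below the full-stimulation control mean, in both duplicate runs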;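 also: integrated fluorescence ratio of peak minus minimum over baseline after agonist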
# TRPC6 act confirm – mouse TRPC6 activator confirmation. shares compounds with TRPC6 inh. HEK293-TRPC6 membrane potential dye fluorescence, FDSS. activation, % at 10 µM. 2,800 tested, 11% active. AID 488961;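 active = ratio signal rise beyond 5 SD above unstimulated control wells' mean, seen in both duplicate runs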;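 also: plate controls were buffer EC0 wells for no effect and acetylcholine ECmax response for full effect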
# * = called active by the depositor; i = inactive; · = no result shown; + = active, no number.
SMILES,TRPC4 PAM,TRPC4 agonist,TRPC6 act,TRPC4 block,TRPC6 inh,HEK293 MPD ctr-2,HEK293 MPD ctr 2-2,TRPC4/MOR mod,TRPC4 ctr inh 2,TRPC6 block conf,TRPC6 act confirm,others
O=C(CCS(=O)(=O)c1ccccc1)NCCS(=O)(=O)c1ccccc1,i,i,i,i,i,·,·,·,·,·,·,
COC(=O)c1ccc(CN2CCN(CCC(C)C)C(CCO)C2)cc1 (centres undefined),i,i,i,i,-5.19*,99.0%*,i,10.5%*,i,i,·,
CN(C)c1ccc(/C=C(/C(=O)c2ccc(Cl)cc2Cl)n2cncn2)cc1,i,52*,49.3*,i,-6.37*,+,+,266.5%*,i,i,487.0%*,
CCOC(=O)C1CCCN(C2=C(NS(=O)(=O)c3ccc(Br)cc3)C(=O)c3ccccc3C2=O)C1 (centres undefined),i,i,i,i,i,·,·,·,·,·,·,
CN(C)c1ccc(/C=C/C(=O)c2c(O)c3ccccc3oc2=O)cc1,i,102*,131*,i,i,+,+,491.5%*,144.5%*,·,943.5%*,
O=C(O)c1ccc(N/N=C/C2=C(N3CCOCC3)C(=C\c3ccccc3)/CC2)cc1,i,51*,22.1*,i,i,856.5%*,i,191.0%*,i,i,350.5%*,
O=C(Nc1ccc(N2CCCC2)cc1)c1ccc(Br)o1,i,i,i,i,i,·,·,·,·,·,·,
CCOC(=O)c1c(CSc2cccs2)n(C)c2cc(Br)c(O)c(CN(C)C)c12,i,i,i,i,-6.38*,i,i,i,71.5%*,54.5%*,i,
CCCn1c2ccccc2c2cnn(CC(=O)N3CCN(C4CCCCC4)CC3)c(=O)c21,i,i,14.7*,i,i,317.5%*,i,56.0%*,i,i,106.5%*,
Cc1ccc2ccccc2[n+]1CCCS(=O)(=O)[O-],i,i,i,i,i,·,·,·,·,·,·,
COc1ccc(OCC(O)COc2ccc(OC)cc2)cc1,i,i,i,i,-6.37*,i,i,i,i,66.0%*,·,
COC(=O)C1Cc2c([nH]c3ccccc23)C2(CCN(Cc3ccccc3)CC2)N1 (centres undefined),i,i,i,i,-7.49*,·,·,·,·,i,i,TRPC4 spec 2=47.0%*;TRPC4 spec=5.6%*;HEK293 MPD ctr 2-1=247.5%*;HEK293 MPD ctr-1=i
O=C1/C(=C/c2cccc(O)c2)SC(=S)N1CC1CCCO1 (centres undefined),i,i,i,i,i,·,·,·,·,·,·,
O=C(NC(=S)NC1C2CC3CC(C2)CC1C3)C12CC3CC(CC(C3)C1)C2 (centres undefined),i,i,i,i,-8.01*,·,·,·,·,i,i,TRPC4 spec 2=i;TRPC4 spec=i;HEK293 MPD ctr 2-1=i;HEK293 MPD ctr-1=i
O=C(NCC1CCCO1)C1c2ccccc2C(=O)N1C1CCCCCCC1 (centres undefined),i,i,i,i,i,·,·,·,·,·,·,
CCNc1c(NCC)c(=O)c1=O,i,i,i,i,i,·,·,·,·,·,·,
CN(C)CC#CCC(O)(c1ccccc1)C1CCCCC1 (centres undefined),i,i,i,i,-6.53*,i,105.0%*,19.5%*,36.0%*,78.5%*,i,
Cc1nn(C)cc1S(=O)(=O)Nc1cccc(Cl)c1,i,i,i,i,i,·,·,·,·,·,·,
COCCCNC(=O)CN(CCc1ccccc1)S(=O)(=O)c1ccc(OC)cc1,i,i,i,i,i,·,·,·,·,·,·,
Cc1cccc(C(=O)N2CCCC(N3CCN(c4ccc(F)cc4)CC3)C2)n1 (centres undefined),i,i,i,i,i,·,·,·,·,·,·,
COc1ccc(C(C)n2c(C)c3c(C)nnc(C)c3c2C)cc1 (centres undefined),i,i,i,i,-8.12*,-219.5%*,i,-30.0%*,65.0%*,i,i,
CCOC(=O)N1CCN(C(=O)Nc2cccc3ccccc23)CC1,i,i,i,i,i,·,·,·,·,·,·,
CCc1ccc2oc(-c3ccc(OC)cc3)cc(=Nc3c(C)n(C)n(-c4ccccc4)c3=O)c2c1,i,i,i,i,-7.84*,·,·,·,·,i,i,TRPC4 spec 2=i;TRPC4 spec=-13.0%*;HEK293 MPD ctr 2-1=i;HEK293 MPD ctr-1=-245.5%*
O=C(CCC1CCCCC1)NCCN1C2=NC[C@@H](Cc3ccccc3)N2C[C@H]1Cc1ccc(O)cc1,i,i,i,i,-5.47*,i,i,i,i,i,i,
O=C(NCc1ccccc1)c1noc2c1CCCCC2,i,i,i,i,i,·,·,·,·,·,·,
CN1CCN(c2ccccc2NC(=O)c2ccc(N3CCCC3)c([N+](=O)[O-])c2)CC1,i,i,i,i,-10.5*,-108.5%*,i,-29.5%*,82.0%*,58.0%*,i,
CCOC(=O)C1=NN(c2ccc(Cl)cc2)C(c2ccccc2)CC1=O (centres undefined),i,i,i,i,-7.47*,·,·,·,·,i,i,TRPC4 spec 2=i;TRPC4 spec=i;HEK293 MPD ctr 2-1=i;HEK293 MPD ctr-1=i
Cc1cc(NCCO)c2ccccc2n1,i,i,i,i,i,·,·,·,·,·,·,
